Experimental data taken from ChEMBL document CHEMBL4411328, “Synthesis and Structural/Functional Characterization of Selective M14 Metallocarboxypeptidase Inhibitors Based on Phosphinic Pseudopeptide Scaffold: Implications on the Design of Specific Optical Probes” (J Med Chem, 2019).
Active and inactive are the calls of the source. No cut-off for these calls is given here.

Columns and labels:
Carboxypeptidase A1 = target: T1, Carboxypeptidase A1 (Homo sapiens, UniProt P15085); experiment: Inhibition of human CPA1 using AAFP as substrate preincubated for 45 mins to 2 hrs measured at 30 sec intervals for 15 mins by UV/vis-spectrophotometry
T1 sequence (P15085 whole entry): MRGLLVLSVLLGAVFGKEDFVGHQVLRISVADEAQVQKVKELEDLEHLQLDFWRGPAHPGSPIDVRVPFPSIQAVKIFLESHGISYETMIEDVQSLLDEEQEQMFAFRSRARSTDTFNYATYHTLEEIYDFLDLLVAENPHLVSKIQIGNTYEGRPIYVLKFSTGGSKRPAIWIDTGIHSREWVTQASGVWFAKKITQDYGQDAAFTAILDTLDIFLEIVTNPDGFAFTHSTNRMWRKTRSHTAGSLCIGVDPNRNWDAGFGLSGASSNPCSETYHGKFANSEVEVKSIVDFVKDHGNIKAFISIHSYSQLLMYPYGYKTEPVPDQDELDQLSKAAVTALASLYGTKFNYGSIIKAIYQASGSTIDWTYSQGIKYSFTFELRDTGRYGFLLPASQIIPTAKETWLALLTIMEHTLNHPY
How it was run: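 hCPA1 was used at 1.0x10-8 M with AAFP substrate at 1.0x10-4 M, read at 355 nm. Enzyme and inhibitor were preincubated 45 min at 37 °C before substrate was added. Initial velocities were read every 30 sec for 15 min, in triplicate. Apparent Ki came from a fit to the tight-binding equation.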

Carboxypeptidase A2 = target: T2, Carboxypeptidase A2 (Homo sapiens, UniProt P48052); experiment: Inhibition of human CPA2 using AAFP as substrate preincubated for 45 mins to 2 hrs measured at 30 sec intervals for 15 mins by UV/vis-spectrophotometry
T2 sequence (P48052 whole entry): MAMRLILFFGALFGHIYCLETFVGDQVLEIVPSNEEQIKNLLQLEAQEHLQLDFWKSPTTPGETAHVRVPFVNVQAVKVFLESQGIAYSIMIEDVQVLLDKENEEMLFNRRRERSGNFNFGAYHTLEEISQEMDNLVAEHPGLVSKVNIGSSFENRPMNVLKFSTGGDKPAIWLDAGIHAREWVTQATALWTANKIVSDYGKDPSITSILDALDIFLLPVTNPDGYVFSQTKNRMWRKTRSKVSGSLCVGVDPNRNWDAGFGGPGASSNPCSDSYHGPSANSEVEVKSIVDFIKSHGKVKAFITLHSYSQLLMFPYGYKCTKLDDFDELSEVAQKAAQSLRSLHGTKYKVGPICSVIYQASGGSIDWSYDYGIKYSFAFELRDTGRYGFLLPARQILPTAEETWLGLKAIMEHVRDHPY
How it was run: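 hCPA2 was used at 3.0x10-8 M with AAFP substrate at 1.0x10-4 M, read at 355 nm, in 20 mM Tris-HCl pH 7.5, 500 mM NaCl, 1% DMSO, 0.05% Brij-35. After a 45 min preincubation at 37 °C, initial rates were followed at 30 sec intervals for 15 min, in triplicate. Kiapp was fitted by the tight-binding equation.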

[1] = target: T3, Carboxypeptidase D (Homo sapiens) (UniProt O75976); experiment: Inhibition of human CPD at 1 nM to 1 mM using AAFA as substrate preincubated for 45 mins to 2 hrs measured at 30 sec intervals for 15 mins by UV/vis-spectrophotometry
T3 sequence (whole entry): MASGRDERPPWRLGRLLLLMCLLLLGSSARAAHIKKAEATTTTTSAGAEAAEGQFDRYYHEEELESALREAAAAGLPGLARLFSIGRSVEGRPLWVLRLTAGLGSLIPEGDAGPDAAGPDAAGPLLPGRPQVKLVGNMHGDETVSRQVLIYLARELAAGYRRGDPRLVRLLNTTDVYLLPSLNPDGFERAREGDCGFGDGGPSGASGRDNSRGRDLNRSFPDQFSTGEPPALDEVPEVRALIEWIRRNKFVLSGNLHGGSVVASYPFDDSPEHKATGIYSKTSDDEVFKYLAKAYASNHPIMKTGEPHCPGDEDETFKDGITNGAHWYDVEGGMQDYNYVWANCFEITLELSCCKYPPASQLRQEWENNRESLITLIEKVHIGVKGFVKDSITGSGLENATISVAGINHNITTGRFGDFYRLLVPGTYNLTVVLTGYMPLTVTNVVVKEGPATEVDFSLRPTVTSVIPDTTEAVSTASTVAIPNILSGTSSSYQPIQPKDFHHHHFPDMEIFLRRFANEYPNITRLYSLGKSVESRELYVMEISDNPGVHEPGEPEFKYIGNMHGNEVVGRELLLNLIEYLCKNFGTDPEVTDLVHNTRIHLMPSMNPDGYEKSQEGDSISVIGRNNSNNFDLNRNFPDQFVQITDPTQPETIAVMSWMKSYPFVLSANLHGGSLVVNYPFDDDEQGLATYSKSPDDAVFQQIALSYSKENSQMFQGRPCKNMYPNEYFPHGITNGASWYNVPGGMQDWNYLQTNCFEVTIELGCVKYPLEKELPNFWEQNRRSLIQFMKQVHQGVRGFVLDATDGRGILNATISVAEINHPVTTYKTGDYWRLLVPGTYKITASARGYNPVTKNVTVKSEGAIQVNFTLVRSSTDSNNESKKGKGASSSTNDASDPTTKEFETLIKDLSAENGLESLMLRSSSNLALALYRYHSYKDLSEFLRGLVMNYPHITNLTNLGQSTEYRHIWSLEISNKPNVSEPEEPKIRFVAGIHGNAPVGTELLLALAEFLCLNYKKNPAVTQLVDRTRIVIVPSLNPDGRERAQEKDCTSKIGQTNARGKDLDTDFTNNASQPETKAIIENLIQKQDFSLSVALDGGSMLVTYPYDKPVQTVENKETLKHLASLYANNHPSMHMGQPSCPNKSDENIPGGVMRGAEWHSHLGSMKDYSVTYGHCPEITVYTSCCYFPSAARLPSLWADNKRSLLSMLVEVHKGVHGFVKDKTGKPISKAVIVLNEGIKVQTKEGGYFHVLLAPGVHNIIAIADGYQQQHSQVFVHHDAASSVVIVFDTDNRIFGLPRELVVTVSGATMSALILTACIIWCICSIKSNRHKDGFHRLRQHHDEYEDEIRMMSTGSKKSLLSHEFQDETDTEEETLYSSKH
How it was run: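 hCPD was used at 2.0x10-8 M with AAFA substrate at 1.0x10-4 M, monitored at 355 nm. Buffer was 20 mM Tris-HCl pH 7.5, 100 mM NaCl, 1% DMSO, 0.05% Brij-35. Preincubation was 45 min at 37 °C. Residual activity at a range of inhibitor concentrations was measured from initial rates (30 sec reads, 15 min), in triplicate. Kiapp came from the tight-binding fit.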

Row | Compound | Ki (Carboxypeptidase A1) | Ki (Carboxypeptidase A2) | inhibition [1]
1 | CC(=O)N[C@@H](CCC(=O)O)C(=O)N[C@@H](C)P(=O)(O)C[C@@H](CCc1ccccc1)C(=O)O | 3.1 nM | 4.6 nM | inactive
2 | CC(=O)N1CCC[C@H]1C(=O)N[C@@H](C)P(=O)(O)C[C@@H](CCc1ccccc1)C(=O)O | 1.7 nM | 3.2 nM | inactive
3 | CC(=O)N[C@@H](CO)C(=O)N[C@@H](C)P(=O)(O)C[C@@H](CCc1ccccc1)C(=O)O | 5.9 nM | 13.8 nM | inactive
4 | C[C@H](NC(=O)[C@H](Cc1ccc(O)cc1)NC(=O)COCCOCCNC(=O)CCOCCOCCOCCNC(=O)CCc1ccc(C(=C\C=C2\N(CCCCS(=O)(=O)O)c3ccc4c(S(=O)(=O)[O-])cc(S(=O)(=O)O)cc4c3C2(C)C)/C=C/C2=[N+](CCCCS(=O)(=O)O)c3ccc4c(S(=O)(=O)O)cc(S(=O)(=O)O)cc4c3C2(C)C)cc1)P(=O)(O)C[C@@H](CCc1ccccc1)C(=O)O | 0.089 nM | 5.3 nM | inactive
5 | CC(=O)N[C@@H](CCCCN)C(=O)N[C@@H](C)P(=O)(O)C[C@@H](CCc1ccccc1)C(=O)O | 1.2 nM | 2.4 nM | inactive

Further compounds by falling Ki (Carboxypeptidase A1), results first:

Row | Ki (Carboxypeptidase A1) | Ki (Carboxypeptidase A2) | inhibition [1] | Compound
6 | 0.3 nM | 7.8 nM | inactive | C[C@H](NC(=O)[C@H](Cc1ccc(O)cc1)NC(=O)COCCOCCN)P(=O)(O)C[C@@H](CCc1ccccc1)C(=O)O
7 | 0.129 nM | 5.7 nM | inactive | CC(=O)NCCOCCOCC(=O)N[C@@H](Cc1ccc(O)cc1)C(=O)N[C@@H](C)P(=O)(O)C[C@@H](CCc1ccccc1)C(=O)O
8 | 0.107 nM | 1.7 nM | inactive | CC(=O)N[C@@H](Cc1ccc(O)cc1)C(=O)N[C@@H](C)P(=O)(O)C[C@@H](CCc1ccccc1)C(=O)O
9 | 0.087 nM | 0.7 nM | inactive | CC(=O)N[C@@H](CC(C)C)C(=O)N[C@@H](C)P(=O)(O)C[C@@H](CCc1ccccc1)C(=O)O
10 | 0.08 nM | 0.2 nM | inactive | CC(=O)N[C@@H](CC(C)C)C(=O)N[C@@H](Cc1ccccc1)P(=O)(O)C[C@@H](CCc1ccccc1)C(=O)O
